Measurements collected from several papers.
Lines come from different studies, so protocols differ.
Target: Carbonic anhydrase 2 (CA2, Homo sapiens, UniProt P00918)
Observed: enzyme activity
Action: inhibitor

OC1CCN(c2ccc(/C=N/NC(=S)NCc3ccccc3)cc2)CC1  Ki: 561 nM
CC(C)[C@H](N)C(=O)OCCOCn1cnc2c(=O)[nH]c(N)nc21  Ki (absorbance): 5740 nM
Cc1cc(=O)oc2cc(OCCCCSC#N)ccc12  Ki (stopped-flow): > 100000 nM
CCOC(=O)N1CCC(=C2c3ccc(Cl)cc3CCc3cccnc32)CC1  Ki (absorbance): 8270 nM
OC1CCN(c2ccc(/C=N/NC(=S)NCCc3ccccc3)cc2)CC1  Ki: 656 nM
Cc1cncc(CN2CCC(=C3c4ccc(Cl)cc4CCc4cccnc43)CC2)c1  Ki (absorbance): 9180 nM
OC1CCN(c2ccc(/C=N/NC(=S)NCc3ccc(Cl)cc3)cc2)CC1  Ki: 378 nM
CCOCCn1c(C2CCN(CCc3ccc(C(C)(C)C(=O)O)cc3)CC2)nc2ccccc21  Ki (absorbance): 8440 nM
NS(=O)(=O)c1nnc(NC(=O)C2CCC3(CCCCC3)CC2)s1  Ki (stopped-flow): 32.6 nM
OC1CCN(c2ccc(/C=N/NC(=S)Nc3ccc(F)cc3)cc2)CC1  Ki: 283 nM
NS(=O)(=O)c1cnc(NC(=O)CC2CCCCC2)s1  Ki (stopped-flow): 54.3 nM
Nc1ccc(S(=O)(=O)c2ccc(N)cc2)cc1  Ki (absorbance): 9480 nM
NS(=O)(=O)c1nnc(NC(=O)CN2CC3CCC2CC3)s1  Ki (stopped-flow): 43.7 nM
CN(C)CCC(c1ccccc1)c1ccccn1 (centres unmarked)  Ki (absorbance): 14000 nM
C[C@H]1CCC[C@H](C(=O)Nc2nnc(S(N)(=O)=O)s2)C1 (racemic)  Ki (stopped-flow): 14.9 nM
OC1CCN(c2ccc(/C=N/NC(=S)Nc3ccc(Cl)cc3)cc2)CC1  Ki: 401 nM
Cc1ccccc1CC(=O)Nc1nnc(S(N)(=O)=O)s1  Ki (stopped-flow): 25.7 nM
COc1ccc(NC(=S)N/N=C/c2ccc(N3CCC(O)CC3)cc2)cc1  Ki: 603 nM
N#CSCc1cc(=O)oc2cc(O)ccc12  Ki (stopped-flow): > 100000 nM
NS(=O)(=O)c1nnc(NC(=O)C2CCC3(CCC3)CC2)s1  Ki (stopped-flow): 21.7 nM
